ChEMBL document CHEMBL1123593, “2,4-diamino-6,7-dimethoxyquinazolines. 1. 2-[4-(1,4-benzodioxan-2-ylcarbonyl)piperazin-1-yl] derivatives as alpha 1-adrenoceptor antagonists and antihypertensive agents” (J Med Chem, 1987)
The source made the active and inactive calls. The calls are words filed in the database; no cut-off is given here.

Tested on: Rattus norvegicus
Experiment: Percent reduction in blood pressure in spontaneously hypertensive rats (SHR) at peroral dose of 5 mg/kg was determined after 1 hr
Assay type: functional
Settings: route oral
Outline: (§1)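 Single oral gavage dose of 5 mg/kg to groups of six spontaneously hypertensive rats, all with starting systolic pressure above 175 mmHg. Rats were warmed at 33 °C for 20–30 min before readings. Systolic pressure was taken by tail cuff with a variable capacitance transducer, predose and at 1, 2, 4 and 6 h. Percent reduction from predose is given. Saline-dosed controls (n = 10) were run.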

| SMILES | Reduction |
| --- | --- |
| COc1cc2nc(N3CCN(C(=O)C4COc5cc(C(C)=O)ccc5O4)CC3)nc(N)c2cc1OC (stereo not given) | 26% |
| COc1cc2nc(N3CCCN(C(=O)C4COc5ccccc5O4)CC3)nc(N)c2cc1OC (stereo not given) | 22% |
| COc1cc2nc(N3CCN(C(=O)C4CCOc5ccccc5O4)CC3)nc(N)c2cc1OC (stereo not given) | 21% |

Same assay, conditions: route oral, 5 mg/kg

| SMILES | Reduction |
| --- | --- |
| COc1cc2nc(N3CCN(C(=O)C4COc5ccccc5O4)CC3)nc(N)c2cc1OC (single isomer, unassigned; (+)) [DOXAZOSIN] | 27% |
| COc1cc2nc(N3CCN(C(=O)C4Oc5ccccc5OC4C)CC3)nc(N)c2cc1OC (trans isomer) [listing 1 of 2 here] | 21% |
| COc1cc2nc(N3CCN(C(=O)C4COc5ccccc5O4)CC3)nc(N)c2cc1OC (single isomer, unassigned; (-)) [DOXAZOSIN] | 12% |
| COc1cc2nc(N3CCN(C(=O)C4COc5ccccc5O4)CC3)nc(N)c2cc1OC (stereo in doubt; 1) [DOXAZOSIN] | 23% |
| COc1cc2nc(N3CCN(C(=O)C4Oc5ccccc5OC4C)CC3)nc(N)c2cc1OC (cis isomer) [listing 1 of 2 here] | 23% |

Molecular target: Adrenergic receptor alpha-1 (Homo sapiens) (UniProt P35348+P25100+P35368)
Experiment: Antagonist activity against post junctional alpha-1 adrenergic receptor was measured by Kerbs super fused rabbit pulmonary artery preparations labeled with [3H]- norepinephrine.
Assay type: functional
Settings: Oryctolagus cuniculus; target entry is the homologue from another species
Outline: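 Rabbit pulmonary artery superfused in Krebs after [3H]-noradrenaline labelling, with transmural electrical stimulation (3 Hz, 0.05 h). Postjunctional response was read as contraction on an isometric transducer. Percent antagonism was plotted against compound concentration. EC40-post, the concentration giving 40% reduction of contractile response, was read from the graph. Values are averaged from two experiments, six for some.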

| SMILES | EC40 |
| --- | --- |
| COc1cc2nc(N3CCN(C(=O)C4COc5ccccc5O4)CC3)nc(N)c2cc1OC (stereo in doubt; 1) | 50 nM |
| COc1cc2nc(N3CCN(C(=O)C4COc5ccccc5O4)CC3)nc(N)c2cc1OC (single isomer, unassigned; (+)) | 7 nM |
| COc1cc2nc(N3CCN(C(=O)C4Oc5ccccc5OC4C)CC3)nc(N)c2cc1OC (trans isomer) [listing 2 of 2 here] | 13 nM |
| COc1cc2nc(N3CCN(C(=O)C4Oc5ccccc5OC4C)CC3)nc(N)c2cc1OC (cis isomer) [listing 2 of 2 here] | 27 nM |
| COc1cc2nc(N3CCN(C(=O)C4COc5ccccc5O4)CC3)nc(N)c2cc1OC (single isomer, unassigned; (-)) | 40 nM |

Tested on: Rattus norvegicus
Experiment: Percent reduction in blood pressure in spontaneously hypertensive rats (SHR) at peroral dose of 5 mg/kg was determined after 6 hr
Assay type: functional
Settings: route oral
Outline: as §1

| SMILES | Reduction |
| --- | --- |
| COc1cc2nc(N3CCN(C(=O)C4COc5cc(C(C)=O)ccc5O4)CC3)nc(N)c2cc1OC (stereo not given) | 24% |
| COc1cc2nc(N3CCCN(C(=O)C4COc5ccccc5O4)CC3)nc(N)c2cc1OC (stereo not given) | 12% |
| COc1cc2nc(N3CCN(C(=O)C4CCOc5ccccc5O4)CC3)nc(N)c2cc1OC (stereo not given) | 16% |

Same assay, conditions: route oral, 5 mg/kg

| SMILES | Reduction |
| --- | --- |
| COc1cc2nc(N3CCN(C(=O)C4COc5ccccc5O4)CC3)nc(N)c2cc1OC (single isomer, unassigned; (+)) [DOXAZOSIN] | 24% |
| COc1cc2nc(N3CCN(C(=O)C4Oc5ccccc5OC4C)CC3)nc(N)c2cc1OC (trans isomer) [listing 1 of 2 here] | 21% |
| COc1cc2nc(N3CCN(C(=O)C4COc5ccccc5O4)CC3)nc(N)c2cc1OC (stereo in doubt; 1) [DOXAZOSIN] | 27% |
| COc1cc2nc(N3CCN(C(=O)C4Oc5ccccc5OC4C)CC3)nc(N)c2cc1OC (cis isomer) [listing 1 of 2 here] | 25% |

Molecular target: Adrenergic receptor alpha-2 (Homo sapiens) (UniProt P08913+P18825+P18089)
Experiment: not given
Settings: Oryctolagus cuniculus; Pulmonary artery

| SMILES | EC40 |
| --- | --- |
| COc1cc2nc(N3CCN(C(=O)C4Oc5ccccc5OC4C)CC3)nc(N)c2cc1OC (trans isomer) [listing 2 of 2 here] | inactive |
| COc1cc2nc(N3CCN(C(=O)C4Oc5ccccc5OC4C)CC3)nc(N)c2cc1OC (cis isomer) [listing 2 of 2 here] | inactive |

Molecular target: T1, Adrenergic receptor alpha-1 (Rattus norvegicus, UniProt P15823+P23944+P43140)
T1 sequence (P15823 whole entry): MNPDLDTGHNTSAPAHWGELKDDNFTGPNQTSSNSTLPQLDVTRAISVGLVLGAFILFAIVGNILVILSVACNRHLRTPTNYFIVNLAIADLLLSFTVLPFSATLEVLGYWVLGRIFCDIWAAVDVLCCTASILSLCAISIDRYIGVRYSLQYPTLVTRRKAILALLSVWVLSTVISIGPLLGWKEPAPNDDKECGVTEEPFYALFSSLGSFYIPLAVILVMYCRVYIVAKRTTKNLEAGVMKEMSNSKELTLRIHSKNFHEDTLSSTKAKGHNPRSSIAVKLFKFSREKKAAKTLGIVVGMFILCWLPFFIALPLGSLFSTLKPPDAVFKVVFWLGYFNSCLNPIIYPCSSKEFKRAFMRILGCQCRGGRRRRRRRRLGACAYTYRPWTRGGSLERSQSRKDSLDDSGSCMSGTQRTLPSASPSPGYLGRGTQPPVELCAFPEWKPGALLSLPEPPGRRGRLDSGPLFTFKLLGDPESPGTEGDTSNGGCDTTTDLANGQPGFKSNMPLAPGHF
T1 sequence (P23944 whole entry): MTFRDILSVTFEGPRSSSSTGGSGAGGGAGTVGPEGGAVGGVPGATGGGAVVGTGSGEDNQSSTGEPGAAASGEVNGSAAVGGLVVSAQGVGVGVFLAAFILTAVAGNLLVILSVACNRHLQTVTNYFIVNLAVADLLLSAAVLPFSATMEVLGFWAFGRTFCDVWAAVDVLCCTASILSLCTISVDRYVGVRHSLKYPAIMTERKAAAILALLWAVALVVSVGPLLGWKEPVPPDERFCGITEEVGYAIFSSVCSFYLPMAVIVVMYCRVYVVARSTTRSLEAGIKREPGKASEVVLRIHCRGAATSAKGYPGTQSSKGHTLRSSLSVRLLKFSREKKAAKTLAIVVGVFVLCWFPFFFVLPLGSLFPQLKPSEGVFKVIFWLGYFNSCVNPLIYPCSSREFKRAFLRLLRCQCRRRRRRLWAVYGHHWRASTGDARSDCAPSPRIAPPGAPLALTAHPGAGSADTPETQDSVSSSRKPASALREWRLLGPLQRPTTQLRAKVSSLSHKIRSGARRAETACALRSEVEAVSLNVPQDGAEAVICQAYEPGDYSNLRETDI
T1 sequence (P43140 whole entry): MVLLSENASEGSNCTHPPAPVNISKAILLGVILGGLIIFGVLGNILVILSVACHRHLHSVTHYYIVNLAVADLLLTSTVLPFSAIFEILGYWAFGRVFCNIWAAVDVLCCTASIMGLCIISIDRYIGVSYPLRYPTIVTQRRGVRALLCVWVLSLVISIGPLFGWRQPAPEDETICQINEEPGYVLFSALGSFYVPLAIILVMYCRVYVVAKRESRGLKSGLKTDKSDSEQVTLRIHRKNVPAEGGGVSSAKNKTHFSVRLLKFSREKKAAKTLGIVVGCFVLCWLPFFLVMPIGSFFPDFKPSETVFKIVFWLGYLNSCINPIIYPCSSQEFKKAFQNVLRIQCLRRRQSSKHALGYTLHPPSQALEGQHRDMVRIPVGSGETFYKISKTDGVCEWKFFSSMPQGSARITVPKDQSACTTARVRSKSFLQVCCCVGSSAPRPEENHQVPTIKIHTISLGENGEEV
Experiment: Compound was tested for its binding affinity for alpha-1 adrenergic receptor site by displacement of [3H]prazosin at 0.15 nM concentration
Settings: not given

| SMILES | Ki |
| --- | --- |
| COc1cc2nc(N3CCN(C(=O)C4COc5ccccc5O4)CC3)nc(N)c2cc1OC (single isomer, unassigned; (+)) [DOXAZOSIN] | 2.6 nM |
| COc1cc2nc(N3CCN(C(=O)C4Oc5ccccc5OC4C)CC3)nc(N)c2cc1OC (trans isomer) [listing 1 of 2 here] | 2.1 nM |
| COc1cc2nc(N3CCN(C(=O)C4COc5ccccc5O4)CC3)nc(N)c2cc1OC (single isomer, unassigned; (-)) [DOXAZOSIN] | 2.2 nM |
| COc1cc2nc(N3CCN(C(=O)C4COc5ccccc5O4)CC3)nc(N)c2cc1OC (stereo in doubt; 1) [DOXAZOSIN] | 1.1 nM |
| COc1cc2nc(N3CCN(C(=O)C4Oc5ccccc5OC4C)CC3)nc(N)c2cc1OC (cis isomer) [listing 1 of 2 here] | 0.7 nM |
| COc1cc2nc(N3CCN(C(=O)C4COc5cc(C(C)=O)ccc5O4)CC3)nc(N)c2cc1OC (stereo not given) | 6.4 nM |
| COc1cc2nc(N3CCCN(C(=O)C4COc5ccccc5O4)CC3)nc(N)c2cc1OC (stereo not given) | 1.6 nM |
| COc1cc2nc(N3CCN(C(=O)C4CCOc5ccccc5O4)CC3)nc(N)c2cc1OC (stereo not given) | 3.8 nM |
